Experimental data: ChEMBL document CHEMBL3817777, “A new motif for inhibitors of geranylgeranyl diphosphate synthase” (Bioorg Med Chem, 2016)
Active and inactive are the calls of the source. The calls are words filed in the database; no cut-off is given here.

Columns and labels:
[1] = Cytotoxicity against human ALMC2 cells after 48 hrs by MTT assay; assay type: functional, cell-based; details: ALMC2, 48 h
Procedure, shortened: (§1)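 Cells were plated at 2.5 ×10^4 cells/100 μL/well and exposed to compounds for 48 hrs. MTT (5 mg/mL in PBS) was then added for 4 hrs, and the product was solubilized overnight at 37 °C in 0.01 M HCl/10% SDS. Absorbance was read at 540 nm, with untreated controls set as 100% MTT activity. Each test ran in quadruplicate across three independent experiments, and EC50 is reported as mean ± standard deviation.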

[2] = target: T1, Geranylgeranyl pyrophosphate synthase (Homo sapiens) (UniProt O95749); test: Inhibition of GGDPS in human RPMI8266 cells assessed as disruption of Rap1a geranylgeranylation after 48 hrs by immunoblot analysis; assay type: cell-based
T1 sequence (whole entry): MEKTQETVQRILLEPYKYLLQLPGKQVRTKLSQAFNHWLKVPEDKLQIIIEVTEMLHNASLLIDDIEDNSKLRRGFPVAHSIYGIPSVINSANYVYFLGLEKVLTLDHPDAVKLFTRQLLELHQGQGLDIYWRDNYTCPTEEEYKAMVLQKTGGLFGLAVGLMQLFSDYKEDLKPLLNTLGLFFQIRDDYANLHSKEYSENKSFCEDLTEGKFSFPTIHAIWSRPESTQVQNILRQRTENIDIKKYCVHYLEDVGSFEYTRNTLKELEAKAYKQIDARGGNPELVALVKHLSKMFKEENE
Procedure, shortened: (§2)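 Cells were lysed in RIPA buffer (0.15 M NaCl, 1% deoxycholate, 0.1% SDS, 1% Triton X-100, 0.05 M Tris HCl) with protease and phosphatase inhibitors. Protein was quantified by BCA, and equal amounts were run on SDS-PAGE and transferred to PVDF. Blots were probed for unmodified Rap1a, a GGTase I substrate, and detected with HRP secondary antibodies and ECL.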

[3] = Cytotoxicity against human MM1S cells after 48 hrs by MTT assay; assay type: functional, cell-based; details: MM1.S; procedure, shortened: as §1
[4] = Cytotoxicity against human RPMI8266 cells after 48 hrs by MTT assay; assay type: functional, cell-based; details: RPMI8266, 48 h; procedure, shortened: as §1
[5] = target: T1, Geranylgeranyl pyrophosphate synthase (Homo sapiens); test: Inhibition of GGDPS in human RPMI8266 cells assessed as lambda light chain levels after 48 hrs by ELISA; assay type: cell-based
[6] = target: T1, Geranylgeranyl pyrophosphate synthase (Homo sapiens); test: Inhibition of GGDPS in human RPMI8266 cells assessed as disruption of Rap1a geranylgeranylation at low concentrations after 48 hrs by immunoblot analysis; assay type: cell-based; procedure, shortened: as §2
[7] = target: T1, Geranylgeranyl pyrophosphate synthase (Homo sapiens); test: Inhibition of GGDPS in human RPMI8266 cells assessed as lambda light chain levels at low concentrations after 48 hrs by ELISA; assay type: cell-based
[8] = target: T1, Geranylgeranyl pyrophosphate synthase (Homo sapiens); test: Inhibition of GGDPS in human RPMI8266 cells assessed as disruption of Rap1a geranylgeranylation at 1 uM after 48 hrs by immunoblot analysis in presence of GGDP; assay type: cell-based; procedure, shortened: as §2
[9] = target: T1, Geranylgeranyl pyrophosphate synthase (Homo sapiens); test: Inhibition of GGDPS in human RPMI8266 cells assessed as lambda light chain levels at 1 uM after 48 hrs by ELISA in presence of GGDP; assay type: cell-based
[10] = target: T1, Geranylgeranyl pyrophosphate synthase (Homo sapiens); test: Inhibition of GGDPS in human RPMI8266 cells assessed as disruption of Rap1a geranylgeranylation at 5 uM after 48 hrs by immunoblot analysis in presence of mevalonate; assay type: cell-based; procedure, shortened: as §2
[11] = target: T1, Geranylgeranyl pyrophosphate synthase (Homo sapiens); test: Inhibition of GGDPS in human RPMI8266 cells assessed as lambda light chain levels at 5 uM after 48 hrs by ELISA in presence of mevalonate; assay type: cell-based
[12] = target: T1, Geranylgeranyl pyrophosphate synthase (Homo sapiens); test: Inhibition of GGDPS in human RPMI8266 cells assessed as lambda light chain levels at 5 uM after 48 hrs by ELISA in presence of GGDP; assay type: cell-based
[13] = target: T1, Geranylgeranyl pyrophosphate synthase (Homo sapiens); test: Inhibition of GGDPS in human RPMI8266 cells assessed as disruption of Rap1a geranylgeranylation at 5 uM after 48 hrs by immunoblot analysis in presence of GGDP; assay type: cell-based; procedure, shortened: as §2

inhibition [2]	inhibition [5]	inhibition [6]	inhibition [7]	inhibition [8]	inhibition [9]	inhibition [10]	inhibition [11]	inhibition [12]	inhibition [13]	SMILES	EC50 [1] [µM]	EC50 [3] [µM]	EC50 [4] [µM]
		Active	Active							CC(C)=CCC/C(C)=C/CC(C)(P(=O)(OCC[C@H](C)CCC=C(C)C)OCOC(=O)C(C)(C)C)P(=O)(OCOC(=O)C(C)(C)C)OCOC(=O)C(C)(C)C (stereo partly drawn)			
Dose-dependent effect	Dose-dependent effect									CC(C)=CCC/C(C)=C/CC(CC=C(C)C)(P(=O)(OCC[C@@H](C)CCC=C(C)C)OCOC(=O)C(C)(C)C)P(=O)(OCOC(=O)C(C)(C)C)OCOC(=O)C(C)(C)C (stereo partly drawn)	28.2	25.3	7.3
Dose-dependent effect	Dose-dependent effect									CC(C)=CCC/C(C)=C/CC(P(=O)(OCC[C@@H](C)CCC=C(C)C)OCOC(=O)C(C)(C)C)P(=O)(OCOC(=O)C(C)(C)C)OCOC(=O)C(C)(C)C (stereo partly drawn)	12.6	5.7	7.1

Second part, the compound before the results:

SMILES	inhibition [2]	inhibition [5]	inhibition [6]	inhibition [7]	inhibition [8]	inhibition [9]	inhibition [10]	inhibition [11]	inhibition [12]	inhibition [13]	EC50 [1] [µM]	EC50 [3] [µM]	EC50 [4] [µM]
C=CCC(C/C=C(\C)CCC=C(C)C)(P(=O)(OCC[C@@H](C)CCC=C(C)C)OCOC(=O)C(C)(C)C)P(=O)(OCOC(=O)C(C)(C)C)OCOC(=O)C(C)(C)C (stereo partly drawn)	Dose-dependent effect	Dose-dependent effect									25.4	10.7	8.4
CC(C)=CCC/C(C)=C/CC(C/C=C(\C)CCC=C(C)C)(P(=O)(OCC[C@@H](C)CCC=C(C)C)OCOC(=O)C(C)(C)C)P(=O)(OCOC(=O)C(C)(C)C)OCOC(=O)C(C)(C)C (stereo partly drawn)	Dose-dependent effect	Dose-dependent effect									> 100	48.2	26.7
CC(C)=CCC/C(C)=C/CC(C)(P(=O)(OCC[C@@H](C)CCC=C(C)C)OCOC(=O)C(C)(C)C)P(=O)(OCOC(=O)C(C)(C)C)OCOC(=O)C(C)(C)C (stereo partly drawn)	Dose-dependent effect	Dose-dependent effect			inactive	inactive					5.4	2.7	1.6
CC[C@H](C)C(=O)O[C@H]1C[C@@H](C)C=C2C=C[C@H](C)[C@H](CC[C@@H]3C[C@@H](O)CC(=O)O3)[C@H]21							inactive	inactive	inactive	inactive			
